Data from article PMC2808857 (Journal of clinical pharmacology, 2009).
Like-named read-outs stand apart in the source and are kept apart here.

Key:
[1] = tested on: patients with advanced refractory solid tumors; assay: Toxicity assessment; assay type: in vivo, human
[2] = cited from earlier work
[3] = assay type: in vivo, human; conditions: for AUC / Cmax / T1/2 / Tmax / Urine excretion, %dose: mean (range); for Urine excretion, %dose: urine 0-24 hr
Summary of the method: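 Patients with refractory solid tumors took the capsule with water after overnight fasting. Plasma was drawn predose and at 0.5, 1, 2, 4, 6, 9, 12, 24, 32 and 48 h, then stored at −70°C. Drug was extracted into ethyl acetate and quantified by LC–ESI single-quadrupole MS (LLOQ 5 ng/ml). Parameters were noncompartmental per patient, with Cmax and Tmax as observed. Renal clearance = Ae,0–24/AUC0–24.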

[4] = Population pharmacokinetic analysis
[5] = tested on: patients with refractory metastatic solid tumors; assay: Response to therapy; assay type: in vivo, human
Summary of the method: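 Patients with refractory metastatic solid tumors received oral test compound once daily (5–40 mg/day dose escalation), taken with water after overnight fasting. Dosing was initially continuous over 28-day cycles, then amended to 21 days on and 7 days off. Treatment continued until progression or toxicity. Measurable disease was assessed by RECIST, with radiographic studies at end of cycle 3 and every other cycle thereafter.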

[6] = 5 mg single oral dose, cycle 1 day 1, n=2
[7] = 10 mg single oral dose, cycle 1 day 1, n=6
[8] = 15 mg single oral dose, cycle 1 day 1, n=3
[9] = 20 mg single oral dose, cycle 1 day 1, n=9
[10] = 25 mg single oral dose, cycle 1 day 1, n=6
[11] = 30 mg single oral dose, cycle 1 day 1, n=8
[12] = 35 mg single oral dose, cycle 1 day 1, n=6
[13] = 40 mg single oral dose, cycle 1 day 1, n=3

In the case of “(α -(3-aminophthalimido) glutarimide) [lenalidomide]”, the “patients with dose reductions” value ([1]; continuous doses, 4 out of 15 patients) is reported as 27%, the “Anemia, Grade 3, number of patients” value ([1]; continuous dosing (n=15)) is reported as 1 and the “Constipation, Grade 1, number of patients” value ([1]; continuous dosing (n=15)) is reported as 2. The “Constipation, Grade 2, number of patients” value ([1]; continuous dosing (n=15)) was 1, the “Diarrhea, Grade 1, number of patients” value ([1]; continuous dosing (n=15)) was 4 and the “Dizziness, Grade 1, number of patients” value ([1]; continuous dosing (n=15)) was 3. For the same substance, the “Dizziness, Grade 2, number of patients” value ([1]; continuous dosing (n=15)) was 1, the “Fatigue, Grade 1, number of patients” value ([1]; continuous dosing (n=15)) was 4 and the “Fatigue, Grade 2, number of patients” value ([1]; continuous dosing (n=15)) was 1. For the same substance, the “Flatulence, Grade 1, number of patients” value ([1]; continuous dosing (n=15)) was 3, the “Hypotension, Grade 1, number of patients” value ([1]; continuous dosing (n=15)) was 2 and the “Hypotension, Grade 3, number of patients” value ([1]; continuous dosing (n=15)) was 1. For the same substance, the “Nausea, Grade 1, number of patients” value ([1]; continuous dosing (n=15)) was 4, the “Neuropathic Sensory, Grade 1, number of patients” value ([1]; continuous dosing (n=15)) was 4 and the “Neutropenia, Grade 1, number of patients” value ([1]; continuous dosing (n=15)) was 1. For the same substance, the “Neutropenia, Grade 2, number of patients” value ([1]; continuous dosing (n=15)) was 3, the “Neutropenia, Grade 3, number of patients” value ([1]; continuous dosing (n=15)) was 2 and the “Pleural effusion, Grade 1, number of patients” value ([1]; continuous dosing (n=15)) was 2. For the same substance, the “Pruritus, Grade 1, number of patients” value ([1]; continuous dosing (n=15)) was 5, the “Pruritus, Grade 2, number of patients” value ([1]; continuous dosing (n=15)) was 1 and the “Rash/desquamation, Grade 1, number of patients” value ([1]; continuous dosing (n=15)) was 4. The “SGPT, Grade 2, number of patients” value ([1]; continuous dosing (n=15)) was 2, the “Thrombosis, Grade 3, number of patients” value ([1]; continuous dosing (n=15)) was 2 and the “Anemia, Grade 1, number of patients” value ([1]; intermittent dose (n=35)) was 1. For the same substance, the “Anemia, Grade 2, number of patients” value ([1]; intermittent dose (n=35)) was 1, the “Anemia, Grade 3, number of patients” value ([1]; intermittent dose (n=35)) was 1 and the “Anorexia, Grade 1, number of patients” value ([1]; intermittent dose (n=35)) was 3. For the same substance, the “Anorexia, Grade 2, number of patients” value ([1]; intermittent dose (n=35)) was 1, the “Constipation, Grade 1, number of patients” value ([1]; intermittent dose (n=35)) was 4 and the “Constipation, Grade 2, number of patients” value ([1]; intermittent dose (n=35)) was 5. The “Diarrhea, Grade 1, number of patients” value ([1]; intermittent dose (n=35)) was 5, the “Diarrhea, Grade 3, number of patients” value ([1]; intermittent dose (n=35)) was 1 and the “Dizziness, Grade 1, number of patients” value ([1]; intermittent dose (n=35)) was 8. For the same substance, the “Dysgeusia, Grade 1, number of patients” value ([1]; intermittent dose (n=35)) was 3, the “Edema, Grade 1, number of patients” value ([1]; intermittent dose (n=35)) was 4 and the “Fatigue, Grade 1, number of patients” value ([1]; intermittent dose (n=35)) was 14. The “Fever, Grade 1, number of patients” value ([1]; intermittent dose (n=35)) was 4, the “Hemolysis, Grade 2, number of patients” value ([1]; intermittent dose (n=35)) was 1 and the “Hemolysis, Grade 4, number of patients” value ([1]; intermittent dose (n=35)) was 1. The “Infection, Grade 2, number of patients” value ([1]; intermittent dose (n=35)) was 1, the “Infection, Grade 3, number of patients” value ([1]; intermittent dose (n=35)) was 2 and the “Insomnia, Grade 1, number of patients” value ([1]; intermittent dose (n=35)) was 5. For the same substance, the “Leukopenia, Grade 2, number of patients” value ([1]; intermittent dose (n=35)) was 1, the “Leukopenia, Grade 3, number of patients” value ([1]; intermittent dose (n=35)) was 1 and the “Myalgia, Grade 1, number of patients” value ([1]; intermittent dose (n=35)) was 5. The “Myalgia, Grade 2, number of patients” value ([1]; intermittent dose (n=35)) was 1, the “Nausea, Grade 1, number of patients” value ([1]; intermittent dose (n=35)) was 9 and the “Nausea, Grade 2, number of patients” value ([1]; intermittent dose (n=35)) was 1. For the same substance, the “Neutropenia, Grade 1, number of patients” value ([1]; intermittent dose (n=35)) was 1, the “Neutropenia, Grade 2, number of patients” value ([1]; intermittent dose (n=35)) was 2 and the “Neutropenia, Grade 3, number of patients” value ([1]; intermittent dose (n=35)) was 2. The “Neutropenia, Grade 4, number of patients” value ([1]; intermittent dose (n=35)) was 3, the “Pleural effusion, Grade 1, number of patients” value ([1]; intermittent dose (n=35)) was 2 and the “Pleural effusion, Grade 3, number of patients” value ([1]; intermittent dose (n=35)) was 1. For the same substance, the “Pruritus, Grade 1, number of patients” value ([1]; intermittent dose (n=35)) was 4, the “Pruritus, Grade 2, number of patients” value ([1]; intermittent dose (n=35)) was 1 and the “Rash/desquamation, Grade 1, number of patients” value ([1]; intermittent dose (n=35)) was 7. For the same substance, the “Rash/desquamation, Grade 2, number of patients” value ([1]; intermittent dose (n=35)) was 3, the “Supraventricular arrythmia, Grade 4, number of patients” value ([1]; intermittent dose (n=35)) was 1 and the “Thrombocytopenia, Grade 1, number of patients” value ([1]; intermittent dose (n=35)) was 3. The “Thrombocytopenia, Grade 3, number of patients” value ([1]; intermittent dose (n=35)) was 2, the “patients with dose reductions” value ([1]; intermittent doses, 7 out of 30 patients) was 23% and the “dose up to which lenalidomide was well tolerated” value ([1]; intermittent dosing schedule, 21 days on, 7 days off) was “up to 35 mg/day”. For the same substance, the “unchanged lenalidomide excreted into urine, fraction of dose” value ([2]; healthy volunteers) was “two thirds”, the “increase of lenalidomide exposure in mild RI over normal function” value ([2]; patients with multiple myeloma) was 56% and the AUC [3, 6] was 302 (257, 346) ng·hr/ml. The Cmax [3, 6] was 80 (66, 93) ng/ml, the T1/2 [3, 6] was 2.7 (2.1, 3.3) hr and the Tmax [3, 6] was 0.75 (0.5, 1) hr. For the same substance, the AUC [3, 7] was 571 (256–1415) ng·hr/ml, the Cmax [3, 7] was 107 (59–163) ng/ml and the T1/2 [3, 7] was 3.1 (2.4–4.2) hr. The Tmax [3, 7] was 1 (0.5– 4) hr, the AUC [3, 8] was 1090 (712–1391) ng·hr/ml and the Cmax [3, 8] was 195 (174–224) ng/ml. The Tmax [3, 8] was 2 (1–4) hr, the AUC [3, 9] was 1901 (239–4093) ng·hr/ml and the Cmax [3, 9] was 343 (64–621) ng/ml. For the same substance, the T1/2 [3, 9] was 3.1 (1.9–7.8) hr, the Tmax [3, 9] was 1 (0.5–6.1) hr and the AUC [3, 10] was 3820 (1081–11363) ng·hr/ml. For the same substance, the Cmax [3, 10] was 451 (311–631) ng/ml, the T1/2 [3, 10] was 5.3 (1.6–15.9) hr and the Tmax [3, 10] was 1.5 (0.5–8.9) hr. For the same substance, the AUC [3, 11] was 4040 (844–15445) ng·hr/ml, the Cmax [3, 11] was 593 (69–1315) ng/ml and the T1/2 [3, 11] was 4.0 (3.2–14.2) hr. The Tmax [3, 11] was 1.5 (0.5–6) hr, the “Urine excretion, %dose” value ([3]; 30 mg single oral dose, n=3) was 47.0 (36.3–62.0) %dose and the AUC [3, 12] was 5309 (3172–7062) ng·hr/ml. The Cmax [3, 12] was 782 (594–969) ng/ml, the T1/2 [3, 12] was 6.7 (3.7–14.5) hr and the Tmax [3, 12] was 1 (0.5–4) hr. For the same substance, the “Urine excretion, %dose” value ([3]; 35 mg single oral dose, n=4) was 54.6 (48.3–63.1) %dose, the AUC [3, 13] was 3926 (3281–4656) ng·hr/ml and the Cmax [3, 13] was 842 (648–1002) ng/ml. The T1/2 [3, 13] was 4.1 (1.8–6.2) hr, the Tmax [3, 13] was 1 (0.75–2) hr and the “Urine excretion, %dose” value ([3]; 40 mg single oral dose, n=2) was 44.9 (43.8, 46.0) %dose. The “CL/F_renal as share of the total clearance” value ([3]; 9 patients) was “about 50%”, the “amount of unchanged lenalidomide excreted into urine for 24 hours” value ([3]; 30-40 mg dose groups) was 45–55 % of dose and the “mean half-life (T1/2)” value ([3]; across all doses 5-40 mg, oral) was 3.9 h. The “time of peak plasma concentration” value ([3]; after single oral administration) was “around 1 hour”, the “interpatient variability on total lenalidomide clearance” value ([4]; before inclusion of CLCr in the model) was 70.6% and the “BSV of Tlag, Population Mean (95% CI)” value ([4]; final PopPK model) was 30.0 (2.2 – 47.9) CV%. The “BSV of V/F, Population Mean (95% CI)” value ([4]; final PopPK model) was 33.0 (1.0 – 48.0) CV%, the “BSV of ka, Population Mean (95% CI)” value ([4]; final PopPK model) was 146 (95 – 184) CV% and the “Residual error, Population Mean (95% CI)” value ([4]; final PopPK model) was 34.0 (26.9 – 40.0) CV%. The “Tlag, Population Mean (95% CI)” value ([4]; final PopPK model) was 0.37 (0.30 – 0.43) hr, the “V/F, Population Mean (95% CI)” value ([4]; final PopPK model) was 57.8 (49.4 – 66.2) L and the “ka, Population Mean (95% CI)” value ([4]; final PopPK model) was 4.60 (0.66 – 8.54) 1/hr. The “CL/F, Mild RI, Population Mean (95% CI)” value ([4]; final PopPK model, 50 ≤ CLCr ≤ 80 mL/min) was 136 (97 – 175) ml/min, the “CL/F, Normal renal function, Population Mean (95% CI)” value ([4]; final PopPK model, CLCr > 80 mL/min) was 243 (193 – 297) ml/min and the “BSV of Tlag, Bootstrap Median (95% CI)” value ([4]; non-parametric bootstrap) was 29.1 (4.5 – 65.1) CV%. For the same substance, the “BSV of V/F, Bootstrap Median (95% CI)” value ([4]; non-parametric bootstrap) was 31.5 (14.5 – 52.4) CV%, the “BSV of ka, Bootstrap Median (95% CI)” value ([4]; non-parametric bootstrap) was 143 (92 – 197) CV% and the “Residual error, Bootstrap Median (95% CI)” value ([4]; non-parametric bootstrap) was 33.8 (27.4 – 40.9) CV%. For the same substance, the “Tlag, Bootstrap Median (95% CI)” value ([4]; non-parametric bootstrap) was 0.37 (0.25 – 0.43) hr, the “V/F, Bootstrap Median (95% CI)” value ([4]; non-parametric bootstrap) was 57.8 (51.3 – 66.7) L and the “ka, Bootstrap Median (95% CI)” value ([4]; non-parametric bootstrap) was 4.67 (2.52 – 9.19) 1/hr. The “CL/F, Mild RI, Bootstrap Median (95% CI)” value ([4]; non-parametric bootstrap, 50 ≤ CLCr ≤ 80 mL/min) was 136 (103 – 178) ml/min, the “CL/F, Normal renal function, Bootstrap Median (95% CI)” value ([4]; non-parametric bootstrap, CLCr > 80 mL/min) was 243 (202 – 297) ml/min and the “dose-normalized AUC” value ([4]; patients with normal renal function) was 75 ng·h/ml per mg. For the same substance, the “dose-normalized AUC” value ([4]; renally impaired subjects (mild RI)) was 167 ng·h/ml per mg, the “median time on-study of patients with stable disease” value ([5]; 12 patients, range 4 – 11) was 5 months and the “complete or partial response” value ([5]; 44 evaluable patients) was “No complete or partial response was noted”. The “patients with stable disease who had prostate cancer” value ([5]; of 12 patients with SD) was 9.
